Compound activity as filed in PubChem BioAssay.
The list is not random: actives were taken first. Their share in the collection is about 4.3%.
OX1R antag-1: human HCRTR1 antagonism; CHO/OX1R cells, Fluo-8 calcium fluorescence, orexin A; O43613; 330,000 tested, 0.43% active; AID 434989; inhibition, % at 5 µM;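 active means inhibition above its plate's threshold, mean inhibition of all tested compounds on the plate plus 3 SD, cut at about 37% in these data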;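 further: 0% = orexin A challenge wells and 100% = SB-334867-A antagonist wells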
Target sequence (O43613 whole entry, looked up): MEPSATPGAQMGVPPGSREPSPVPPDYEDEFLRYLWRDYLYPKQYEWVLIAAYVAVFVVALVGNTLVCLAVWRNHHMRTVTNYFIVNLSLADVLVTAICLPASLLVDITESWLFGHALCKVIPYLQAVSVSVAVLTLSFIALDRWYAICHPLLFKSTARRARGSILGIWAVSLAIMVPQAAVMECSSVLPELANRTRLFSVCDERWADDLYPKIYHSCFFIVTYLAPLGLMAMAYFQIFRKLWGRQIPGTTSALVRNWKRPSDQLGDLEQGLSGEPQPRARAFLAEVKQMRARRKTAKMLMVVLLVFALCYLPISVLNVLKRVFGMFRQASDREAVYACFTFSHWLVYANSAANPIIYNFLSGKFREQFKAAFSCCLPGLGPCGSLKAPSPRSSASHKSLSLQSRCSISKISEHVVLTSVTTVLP
TAAR1 antagonist: antagonists of human TAAR1 | Q96RJ0 | CHO RD-HGA16 TAAR1, Fluo-8 calcium fluorescence, antagonist | inhibition, % at 3 µM | AID 624466 | 360,000 tested, 1.5% active;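 active means inhibition above a per-plate cutoff, the mean inhibition of test compounds on that plate plus 3 SD, cut at about 49% in these data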;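 further: 0% = DMSO plus EC80 beta-PEA response and 100% = DMSO alone without agonist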
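test system = CHO RD-HGA16 cells bearing hTAAR1 | replication = singlicate | controls = DMSO-only wells and EC80 β-PEA-stimulated wells | reagent = EC80 β-phenethylamine stimulus | read-out basis = percent inhibition of PEA-evoked calcium signal, max/basal emission ratio | schedule = seeding 17-24 h prior, 75-min 37 °C, 30-min RT dye loading | signal = kinetic Fluo-8 calcium fluorescence measurement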
GalR3 antagonist: antagonists of human GalR3 | inhibition, % at 3 µM | HEK293 GalR3-CNG cAMP membrane potential fluorescence; galR3 body fused to GalR1 C-terminus | AID 651719 | 360,000 tested, 0.44% active | O60755;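 active means inhibition above the screen-wide average plus 3 SD, cut at about 13% in these data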;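 further: forskolin and galanin both at EC90 stimulate the cells; cAMP rise reported by CNG channel membrane potential dye signal; 0% = forskolin plus galanin with DMSO and 100% = forskolin alone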
OX1R antag-2: OX1R (human) antagonism | 330,000 tested, 1.8% active | OX1R-expressing cells, FRET antagonist read-out | O43613 | inhibition, % at 6.6 µM | AID 485270; in the data active means inhibition mostly above about 38%, no sharp cut-off; inactive means mostly below about 40%;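 further: 0% = agonist challenge alone and 100% = reference antagonist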
CHO parental Ca: counter-screen for OX1R antagonists: effect in parental CHO cells; parental CHO-K1, ATP-induced calcium, Fluo-8 fluorescence; inhibition, % at 5.6 µM; 330,000 tested, 0.63% active;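 active means inhibition above that plate's mean sample inhibition plus 3 SD, cut at about 26% in these data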;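 further: 0% = ATP-challenged DMSO wells and 100% = DMSO wells without ATP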
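Assay system – parental CHO cells · Reagent – ATP stimulus · Detection – intracellular calcium via Fluo-8 no-wash fluorescent dye · Evaluation – percent inhibition of ATP-evoked calcium rise, normalized to controls · Controls – ATP wells versus no-ATP DMSO wells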
TAAR1 agonist: agonists of human TAAR1; activation, % at 3 µM; CHO RD-HGA16 TAAR1, Fluo-8 calcium fluorescence; vehicle wells 0%, saturating PEA agonist 100%; 360,000 tested, 0.99% active; Q96RJ0;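 active means activation above the mean activation of all test compounds in the run plus 3 SD, cut at about 38% in these data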
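Test system: RD-HGA16 (CHO) cells co-expressing Gα16 and hTAAR1; dosing: one-point dosing at 3 µM (nominal); timing: 17-24 h seeding, 75 min 37 °C dye, 30 min RT; signal: kinetic Fluo-8 calcium fluorescence; read-out basis: % activation relative to PEA EC100 response; controls: DMSO and PEA EC100; replicates: n 1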
GalR3 antag conf: confirmation of human galanin receptor 3 antagonists; shares compounds with GalR3 antagonist; HEK293 GalR3 CNG cAMP biosensor, membrane potential fluorescence; galR3 fused to GalR1 carboxy tail; challenged with forskolin and galanin at EC90; inhibition, % at 3 µM; 1,600 tested, 59% active; AID 652245;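 active means inhibition above the primary screen's cutoff, the mean inhibition of all screened compounds plus 3 SD, cut at about 13% in these data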;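 further: 0% = forskolin plus galanin and 100% = forskolin alone with DMSO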
HEK-CNG parental: acts as nonspecific agonist in parental HEK-CNG cells. activation, % at 3 µM. 1,600 tested, 10% active. AID 652268. HEK293-CNG parental cells, cAMP membrane potential fluorescence; normalised: DMSO wells 0%, forskolin wells 100%. shares compounds with GalR3 antagonist; in the data active means activation above about 1.3%
The depositor's hits bear a star; x = no result given; ! = repeats disagree.

SMILES	OX1R antag-1	TAAR1 antagonist	GalR3 antagonist	OX1R antag-2	CHO parental Ca	TAAR1 agonist	GalR3 antag conf	HEK-CNG parental
COc1cc2c(cc1OC)C(c1ccc(C)cc1)NC(=O)C2 (configuration not stated)	x	-19	14*	x	x	1	3	0
CCO[C@@H]1OC(C(=O)NCc2ccccc2)=C[C@H](C2CC2)[C@H]1CCCO	-20	-14	x	11	-25	2	9	0
COc1ccccc1N(CC(=O)NCCSCc1ccccc1)S(C)(=O)=O	-20	-14	-7	-5	-6	9	x	x
CCN1C(=O)[C@@H]2[C@@H](c3ccc(-c4ccc(Cl)c(Cl)c4)c(OC)c3)N3CCCC[C@@]3(C(=O)OC)[C@@H]2C1=O	-27	-1	13*	23	-19	-1	-7	1.9*
Cc1ccccc1CNC(=O)Nc1ccc(Cl)cc1	-8	-1	-3	9	8	15	x	x
CCOC(=O)COc1cccc2c(=O)n(CC(=O)NCc3ccccc3)ccc12	-16	-16	8	2	-5	-1	x	x
C=CCC1(CC=C)CCCN1C(=O)c1cc(COc2ccc(C)nc2)on1	7	22	99*	20	52*	0	103*	0
Nc1cc(=O)[nH]c(SCC(=O)NCC2CCCO2)n1 (configuration not stated)	-1	-21	13*	14	-6	1	-4	0
COc1ccc(Cl)cc1NC(=O)CCCn1c(=O)c2cccn2c2cccnc21	x	16	-3	x	x	5	x	x
CC1=CC(C)(C)n2c(O)c(N=NC(N)=S)c3c(C)ccc1c32	2	-11	14*	7	-1	-2	8	-2
Cc1cc(CSc2ccccc2)ccc1NC(=O)c1ccc(CN2CCOCC2)cc1	-3	19	106*	3	-5	5	122*	-1
Cn1cnc([N+](=O)[O-])c1S(=O)(=O)c1ccc(Cl)cc1	x	1	13*	x	x	7	1	0
C=CCN(c1ccccc1)S(=O)(=O)c1ccc2c(c1)NC(=O)C(C)S2 (configuration not stated)	-15	13	-9	16	-9	3	x	x
CCC(C)NS(=O)(=O)c1ccc(S(=O)(=O)N(CCc2ccc(OC)c(OC)c2)Cc2cccs2)cc1 (configuration not stated)	12	-4	26*	58	-6	8	56*	-1
COc1cccc(N2CCN(CC(=O)C34CC5CC(CC(C5)C3)C4)CC2)c1	-44	13	-7	13	-9	4	x	x
COC(=O)C1=C(C)NC2=C(C(=O)CCC2)C1c1cn(Cc2ccc(Cl)cc2Cl)nc1-c1ccccc1 (configuration not stated)	13	7	37*	66	-16	6	50*	0
CN1CCN(CCCNC(=O)c2ccc3c(Cl)c4c(nc3c2)CCCC4)CC1	-36	-16	-9	10	-24	-2	x	x
Nc1ncnc2c1ncn2[C@@H]1O[C@H](CNCc2ccc(-c3cc(C(F)(F)F)ccc3Cl)o2)[C@@H](O)[C@H]1O	-9	-6	42*	0	-16	1	54*	0
Cn1c(=O)c2c(nc(NCc3cccnc3)n2Cc2ccc(Cl)cc2)n(C)c1=O	-32	13	24*	10	-12	1	9	1
COCCNC(=O)/C(C#N)=C/c1c(N2CC(C)OC(C)C2)nc2ccccn2c1=O (configuration not stated)	6	-16	25*	40	-5	11	-1	0
Cc1cc(Br)cn2c(Cc3cccc(Cl)c3)c(-c3ccco3)nc12	x	38	40*	x	x	24	41*	0
COC(=O)c1ccc(NC(=O)c2ccccc2C(=O)Nc2ccc(C(=O)OC)cc2)cc1	-11	-13	0	5	-17	3	x	x
COCOCCn1cc(CN2CCS(=O)(=O)N(Cc3ccc(-c4ccc(F)cc4)cc3)C(CC(C)C)C2=O)nn1 (configuration not stated)	x	39	-5	x	x	11	x	x
Cc1ccc(NC(=S)NC(=O)C2CCCCC2)c(Br)c1	8	11	0	14	-16	1	x	x
c1ccc(CNc2ncnc3ccccc23)cc1	19	-2	93*	19	6	11	86*	0
SMILES	OX1R antag-1	TAAR1 antagonist	GalR3 antagonist	OX1R antag-2	CHO parental Ca	TAAR1 agonist	GalR3 antag conf	HEK-CNG parental
O=C(NCc1ccco1)C1Cc2c(-c3cccc(F)c3)ccnc2O1 (configuration not stated)	x	-12	0	x	x	1	x	x
COc1ccc(O)c(CN2CCN(CCCc3ccccc3)C(CCO)C2)c1 (configuration not stated)	-27	-2	-10	17	-18	2	x	x
C=C(C)CN1C(=O)C(C)SC1=NN=C1SCC(=O)N1C (configuration not stated)	x	2	-7	x	x	0	x	x
COc1cccc(CN2CC(C(=O)NCCn3ccc(C)n3)CCC2=O)c1 (configuration not stated)	3	-8	-8	7	-8	3	x	x
COCCNC(=O)C1(C)CCCN(C(=O)c2ccc(OC)cc2OC)C1 (configuration not stated)	x	1	-4	x	x	1	x	x
CCOC(=O)CC1CCCCN1C(=O)c1cc(COc2cccc3cnccc23)on1 (configuration not stated)	26	31	104*	48*	53*	9	111*	0
Cc1ccc(C)c(OCC(=O)NNC(=O)c2ccc(=O)[nH]c2)c1	-24	3	-6	3	-5	-1	x	x
CC(C)C(=O)N1CCC1(C)C(=O)NCc1cc(Cl)ccc1F (configuration not stated)	x	-2	1	x	x	4	x	x
Cc1nc(NCC2CC2)c2nnn(Cc3ccccc3)c2n1	-18	-30	18*	10	-6	-2	-2	0
C[C@@H]1ON(C)[C@H]2C[C@H]3c4[nH]c5cccc(Br)c5c4CCN3C(=O)[C@@H]12	x	5	-8	x	x	11	x	x
COC(=O)C1CCCCN1C(=O)c1cc(COc2cccc3cnccc23)on1 (configuration not stated)	27	11	106*	37	54*	10	107*	0
COc1ccccc1-n1c(-c2cc(-c3ccc(F)cc3)n[nH]2)n[nH]c1=S	-26	8	14*	12	-14	9	13*	0
COCCN(CC(=O)Nc1ccccc1C(F)(F)F)C(=O)/C=C/c1cc(Cl)c2c(c1)OCO2	-17	18	-7	0	-37	4	x	x
Fc1ccc(CN2CCN(c3ncc(Cc4ccccc4)cn3)CC2)c(Cl)c1	x	-23	82*	x	x	1	109*	0
Cc1cccc(NC(=O)C(=O)NCCc2c[nH]c3ccccc23)c1C	-10	12	-4	8	-19	20	x	x
